Measurements taken from ChEMBL document CHEMBL1127330, “N-Phosphonomethyl dipeptides and their phosphonate prodrugs, a new generation of neutral endopeptidase (NEP, EC 3.4.24.11) inhibitors” (J Med Chem, 1994).

Columns and labels:
[1] = Ratio of maximum plasma concentration (C) measured ex vivo to that of IC50 of (10a or 10c) in rat treated intravenously with 10 mg/kg; format: functional; settings: route intravenous
How it was run: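 Conscious rats, femorally catheterised 24 h earlier, dosed iv at 10 mg/kg. Arterial blood was sampled before and at intervals after dosing into EDTA, then centrifuged. Plasma was ultrafiltered through a 30 000 MW cutoff with 0.1 N HCl at 10 °C. Unbound active inhibitor in the ultrafiltrate was measured by GAAP/rat kidney membrane NEP assay and expressed relative to the IC50 of the active metabolite.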

[2] = molecular target: T1, Neprilysin (Rattus norvegicus, UniProt P07861); experiment: In vitro inhibition of Neutral endopeptidase (NEP) enzyme
T1 sequence (P07861 whole entry): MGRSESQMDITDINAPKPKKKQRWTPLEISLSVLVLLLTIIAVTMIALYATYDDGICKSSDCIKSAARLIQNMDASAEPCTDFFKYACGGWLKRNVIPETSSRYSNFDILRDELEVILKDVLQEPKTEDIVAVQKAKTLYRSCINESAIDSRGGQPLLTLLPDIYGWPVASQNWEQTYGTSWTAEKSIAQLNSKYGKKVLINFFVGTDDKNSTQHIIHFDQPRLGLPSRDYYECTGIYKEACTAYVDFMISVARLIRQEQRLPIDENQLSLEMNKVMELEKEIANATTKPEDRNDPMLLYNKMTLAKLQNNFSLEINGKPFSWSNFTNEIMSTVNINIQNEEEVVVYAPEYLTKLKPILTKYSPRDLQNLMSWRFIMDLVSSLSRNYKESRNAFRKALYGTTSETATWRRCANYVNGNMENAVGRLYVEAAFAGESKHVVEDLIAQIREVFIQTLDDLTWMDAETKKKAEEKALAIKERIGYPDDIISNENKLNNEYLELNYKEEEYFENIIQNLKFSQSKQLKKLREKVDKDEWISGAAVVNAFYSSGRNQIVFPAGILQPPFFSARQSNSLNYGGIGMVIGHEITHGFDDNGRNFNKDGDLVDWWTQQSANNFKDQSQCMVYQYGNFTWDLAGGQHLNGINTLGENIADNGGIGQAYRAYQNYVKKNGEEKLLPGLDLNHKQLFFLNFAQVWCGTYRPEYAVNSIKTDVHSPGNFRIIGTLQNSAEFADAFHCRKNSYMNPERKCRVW

Compound | Ratio [1] | IC50 [2] [nM]
O=C(CCNC(=O)[C@H](Cc1ccc(-c2ccccc2)cc1)NCP(=O)(Oc1ccccc1)Oc1ccccc1)OC1CCc2ccccc21 (some centres not stated) | 69 | 
CCN(CC)C(=O)COC(=O)CCNC(=O)[C@H](Cc1ccc(-c2ccccc2)cc1)NCP(=O)(Oc1ccccc1)Oc1ccccc1 | 135 | 
COP(=O)(O)CNC(Cc1ccc(-c2ccccc2)cc1)C(=O)NCCC(=O)O (configuration not stated) |  | 301
O=C(O)CCNC(=O)[C@H](Cc1ccc(-c2ccccc2)cc1)NCP(=O)(O)O |  | 1.9
COc1ccc(OP(=O)(CN[C@@H](Cc2ccc(-c3ccccc3)cc2)C(=O)NCCC(=O)O)Oc2ccc(OC)cc2)cc1 | 5 | 
O=C(O)CCNC(=O)C(Cc1ccc(-c2ccccc2)cc1)NCP(=O)(O)OCc1ccccc1 (configuration not stated) |  | 1000
O=C(O)CCCNC(=O)C(Cc1ccc(-c2ccccc2)cc1)NCP(=O)(O)O (configuration not stated) |  | 11
CCOC(=O)CCNC(=O)C(Cc1ccc(-c2ccccc2)cc1)NCP(=O)(O)O (configuration not stated) |  | 120
O=C(O)CCNC(=O)[C@H](Cc1ccc(-c2ccccc2)cc1)NCP(=O)(O)Oc1ccccc1 | 41 | 238
O=C(O)CCNC(=O)[C@H](Cc1ccc(-c2ccccc2)cc1)NCP(=O)(OC1CCc2ccccc21)OC1CCc2ccccc21 (some centres not stated) | 41 | 
O=C(O)CCNC(=O)C(Cc1ccccc1)CP(=O)(O)O (configuration not stated) |  | 207
COc1cccc(OP(=O)(CN[C@@H](Cc2ccc(-c3ccccc3)cc2)C(=O)NCCC(=O)O)Oc2cccc(OC)c2)c1 | 240 | 
CCCc1ccc(OP(=O)(CN[C@@H](Cc2ccc(-c3ccccc3)cc2)C(=O)NCCC(=O)O)Oc2ccc(CCC)cc2)cc1 | 18 | 
O=C(O)c1ccc(NC(=O)C(Cc2ccc(-c3ccccc3)cc2)NCP(=O)(O)O)cc1 (configuration not stated) |  | 10
Cc1ccc(OP(=O)(CN[C@@H](Cc2ccc(-c3ccccc3)cc2)C(=O)NCCC(=O)O)Oc2ccc(C)c(C)c2)cc1C | 40 | 
O=C(O)CCNC(=O)[C@H](Cc1ccc(-c2ccccc2)cc1)NCP(=O)(Oc1ccccc1)Oc1ccccc1 | 225 | 
O=C(O)CCNC(=O)C(Cc1ccccc1)CP(=O)(O)OCCc1ccccc1 (configuration not stated) |  | > 1000
O=C(CCNC(=O)[C@H](Cc1ccc(-c2ccccc2)cc1)NCP(=O)(Oc1ccccc1)Oc1ccccc1)OCc1ccccc1 | 75 | 
CCC(=O)OC(C)OP(=O)(CNC(Cc1ccc(-c2ccccc2)cc1)C(=O)NCCC(=O)O)OC(C)OC(=O)CC (configuration not stated) | 283 | 
CCC(=O)OC(OP(=O)(CNC(Cc1ccc(-c2ccccc2)cc1)C(=O)NCCC(=O)O)OC(OC(=O)CC)C(C)C)C(C)C (configuration not stated) | 380 | 
O=C(O)CCNC(=O)C(Cc1ccccc1)OP(=O)(O)CCCCc1ccccc1 (configuration not stated) |  | > 1000
C[C@H](NC(=O)C(Cc1ccc(-c2ccccc2)cc1)NCP(=O)(O)O)C(=O)O (some centres not stated) |  | 3
CCCCCCCC(=O)OC(OP(=O)(O)CNC(Cc1ccc(-c2ccccc2)cc1)C(=O)NCCC(=O)OCC)C(C)C (configuration not stated) | 50 | 

Compound | Ratio [1] | IC50 [2] [nM]
CCOP(=O)(CNC(Cc1ccc(-c2ccccc2)cc1)C(=O)NCCC(=O)O)OCC (configuration not stated) |  | > 1000
CC(C)C[C@H](NP(=O)(O)O[C@@H]1O[C@@H](C)[C@H](O)[C@@H](O)[C@H]1O)C(=O)N[C@@H](Cc1c[nH]c2ccccc12)C(=O)O [PHOSPHORAMIDON] |  | 27
CCOC(=O)CCNC(=O)C(Cc1ccc(-c2ccccc2)cc1)NCP(=O)(OC(OC(=O)CC)C(C)C)OC(OC(=O)CC)C(C)C (configuration not stated) | 503 | 
O=C(N[C@H](C(=O)O)c1ccccc1)C(Cc1ccc(-c2ccccc2)cc1)NCP(=O)(O)O (some centres not stated) |  | 2
CC(C)c1ccc(OP(=O)(CN[C@@H](Cc2ccc(-c3ccccc3)cc2)C(=O)NCCC(=O)O)Oc2ccc(C(C)C)cc2)cc1 | 40 | 
CCN(CC)C(=O)COC(=O)CCNC(=O)[C@H](Cc1ccc(-c2ccccc2)cc1)NCP(=O)(O)Oc1ccccc1 | 9 | 
Cc1cc(C)cc(OP(=O)(CN[C@@H](Cc2ccc(-c3ccccc3)cc2)C(=O)NCCC(=O)O)Oc2cc(C)cc(C)c2)c1 | 149 | 
O=C(O)CCNC(=O)C(Cc1ccc(-c2ccccc2)cc1)NCP(=O)(O)O (configuration not stated) |  | 4
O=C(O)CCNC(=O)[C@@H](Cc1ccc(-c2ccccc2)cc1)NCP(=O)(O)O |  | 1800
CC(C)N(C(=O)COC(=O)CCNC(=O)[C@H](Cc1ccc(-c2ccccc2)cc1)NCP(=O)(O)Oc1ccccc1)C(C)C | 5 | 
O=C(O)CCNC(=O)C(Cc1ccccc1)OP(=O)(O)CCc1ccccc1 (configuration not stated) |  | > 1000
O=C(CCNC(=O)[C@H](Cc1ccc(-c2ccccc2)cc1)NCP(=O)(O)Oc1ccccc1)OCc1ccccc1 | 16 | 
Cc1ccc(OP(=O)(CN[C@@H](Cc2ccc(-c3ccccc3)cc2)C(=O)NCCC(=O)O)Oc2ccc(C)cc2)cc1 | 31 | 
O=C(O)CCNC(=O)C(Cc1ccc(-c2ccc(F)cc2)cc1)NCP(=O)(O)O (configuration not stated) |  | 14
CCOC(=O)CCNC(=O)C(Cc1ccc(-c2ccccc2)cc1)NCP(=O)(OCOC(=O)C(C)C)OCOC(=O)C(C)C (configuration not stated) | 535 | 
CCOC(=O)CCNC(=O)C(Cc1ccc(-c2ccccc2)cc1)NCP(=O)(OC(OC(=O)CC)C1CCCCC1)OC(OC(=O)CC)C1CCCCC1 (configuration not stated) | 64 | 
CCOC(=O)CCNC(=O)C(Cc1ccc(-c2ccccc2)cc1)NCP(=O)(OCOC(=O)C(C)(C)C)OCOC(=O)C(C)(C)C (configuration not stated) | 816 | 
O=C(O)CNC(=O)C(Cc1ccc(-c2ccccc2)cc1)NCP(=O)(O)O (configuration not stated) |  | 5
O=C(O)CCNC(=O)C(Cc1ccccc1)OP(=O)(O)CNC(=O)OCc1ccccc1 (configuration not stated) |  | > 1000
CC(C)(C)C(=O)OCOP(=O)(CNC(Cc1ccc(-c2ccccc2)cc1)C(=O)NCCC(=O)O)OCOC(=O)C(C)(C)C (configuration not stated) | 322 | 
CCOC(=O)CCNC(=O)C(Cc1ccc(-c2ccccc2)cc1)NCP(=O)(OC(OC(=O)C(C)C)C(C)C)OC(OC(=O)C(C)C)C(C)C (configuration not stated) | 97 | 
O=C(O)CCNC(=O)C(Cc1ccccc1)NCP(=O)(O)O (configuration not stated) |  | 1150
CCOC(=O)CCNC(=O)[C@H](Cc1ccc(-c2ccccc2)cc1)NCP(=O)(Oc1ccccc1)Oc1ccccc1 | 160 | 
